Measurements published in ChEMBL document CHEMBL4627381, “Licochalcone A Selectively Resensitizes ABCG2-Overexpressing Multidrug-Resistant Cancer Cells to Chemotherapeutic Drugs” (J Nat Prod, 2020).
The source made the active and inactive calls. No cut-off for these calls is given here.

Key:
S1 [1] = test: Induction of apoptosis in human S1 cells assessed as necrotic cells at 10 uM incubated for 48 hrs by annexin V/propidium iodide staining based flow cytometry (reference value: 0.2%); type: functional
Method in brief: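 S1 cells were exposed for 48 h to DMSO, 10 μM compound, 5 μM topotecan, or 5 μM topotecan plus 10 μM compound. They were then stained with 1.25 μg/mL annexin V–FITC and 0.1 mg/mL PI for 15 min at room temperature. 10000 cells per sample were analysed by flow cytometry; three independent experiments.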

LS180 = test: Upregulation of ABCB1 mRNA expression in human LS180 cells at 1 uM by […] relative to control; type: functional
S1-M1-80 = test: Downregulation of ABCG2 expression in human S1-M1-80 cells at 0.5 to 3 uM incubated for 72 hrs by Western blot analysis; type: functional, cell-based
Method in brief: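 S1-M1–80 and H460-MX20 cells were treated with 0.5–3.0 μM or DMSO vehicle for 72 h, then run on SDS-PAGE and immunoblotted with BXP-21 (1:15000) for ABCG2. α-Tubulin (1:100000) served as loading control, with HRP goat anti-mouse secondary. Bands were quantified as mean ± SEM of three independent experiments.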

[2] = biological target: T1, Broad substrate specificity ATP-binding cassette transporter ABCG2 (Homo sapiens, UniProt Q9UNQ0); test: Inhibition of ABCG2 (unknown origin)-mediated pheophorbide A efflux in human S1 cells incubated for 1 hr by FACScan flow cytometry; type: cell-based; conditions: s1, 1 h
T1 sequence (Q9UNQ0 whole entry): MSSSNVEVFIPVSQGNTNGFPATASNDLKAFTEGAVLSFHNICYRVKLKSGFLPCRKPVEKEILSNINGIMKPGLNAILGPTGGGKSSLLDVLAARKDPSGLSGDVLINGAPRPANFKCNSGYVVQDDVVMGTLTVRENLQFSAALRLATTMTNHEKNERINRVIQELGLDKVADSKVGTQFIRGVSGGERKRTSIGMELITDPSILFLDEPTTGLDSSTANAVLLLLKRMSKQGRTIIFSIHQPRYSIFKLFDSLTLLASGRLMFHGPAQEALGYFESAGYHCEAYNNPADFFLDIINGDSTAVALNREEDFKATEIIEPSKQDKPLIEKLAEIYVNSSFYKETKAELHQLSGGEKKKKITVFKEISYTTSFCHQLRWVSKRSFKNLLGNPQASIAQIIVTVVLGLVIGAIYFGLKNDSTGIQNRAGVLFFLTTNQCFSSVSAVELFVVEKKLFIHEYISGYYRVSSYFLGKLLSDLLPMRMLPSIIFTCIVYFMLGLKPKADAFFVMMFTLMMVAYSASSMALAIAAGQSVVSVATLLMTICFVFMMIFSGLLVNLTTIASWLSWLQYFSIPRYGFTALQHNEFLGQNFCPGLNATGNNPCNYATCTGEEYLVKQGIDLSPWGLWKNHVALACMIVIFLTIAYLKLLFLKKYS
Method in brief: (§1)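 Cells held drug-free 7 days. 3 × 10^5 cells were suspended in IMDM with 5% FCS and loaded with pheophorbide A (ex 395/em 670 nm) for 1 h, with or without LCA (20 μM for single-concentration accumulation) or Ko143 3 μM as reference. Read immediately by flow cytometry. Efflux inhibition was run over a concentration range; mean ± SD of three experiments.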

[3] = biological target: T1, Broad substrate specificity ATP-binding cassette transporter ABCG2; test: Inhibition of human ABCG2-mediated pheophorbide A efflux in HEK293/R482 cells incubated for 1 hr by FACScan flow cytometry; type: cell-based; method in brief: as §1
[4] = biological target: Multidrug resistance-associated protein 1 (Homo sapiens, UniProt P33527); test: Modulation of human ABCC1 expressed in HEK293/MRP1 cells assessed as increase in intracellular calcein-AM accumulation at 20 uM incubated for 10 mins by FACScan flow cytometry; type: cell-based
Method in brief: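 Cells held drug-free 7 days. 3 × 10^5 cells in IMDM with 5% FCS were loaded with calcein-AM for 10 min, with or without 20 μM LCA. Reference inhibitors were tariquidar 3 μM (ABCB1) and MK-571 25 μM (ABCC1). Calcein fluorescence (ex 485/em 535 nm) was read by flow cytometry; at least three independent experiments.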

NCI-H460 = test: Effect on topotecan-induced cytotoxicity against human H460 cells assessed as fold change in topotecan IC50 at 1 uM after 72 hrs by MTT assay relative to topotecan IC50; type: functional
Method in brief: (§2)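 Parental S1 colon and H460 lung cancer cells were exposed for 72 h to a mitoxantrone or topotecan concentration series, with or without modulator at 0.5–3.0 μM, and read by MTT. Fold-reversal is IC50 without modulator divided by IC50 with modulator, taken from dose-response curves of three independent experiments.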

[5] = biological target: T1, Broad substrate specificity ATP-binding cassette transporter ABCG2; test: Reversal of ABCG2 (unknown origin)-mediated multidrug resistance in human S1-M1-80 cells assessed as fold-change in topotecan IC50 at 3 uM after 72 hrs by MTT assay relative to topotecan IC50; type: cell-based; conditions: s1-m1-80, 72 h
Method in brief: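 MTT readout in S1-M1-80 colon cancer cells (mitoxantrone-selected, held in 80 μM mitoxantrone, then drug-free 7 days before assay). Cells were seeded at 5000/well for 24 h, then given increasing mitoxantrone or topotecan with DMSO or non-toxic modulator for 72 h at 37 °C. IC50 came from fitted dose-response curves (at least three independent experiments). Fold-reversal = IC50 without modulator ÷ IC50 with modulator.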

S1 [6] = test: Effect on topotecan-induced cytotoxicity against human S1 cells assessed as fold change in topotecan IC50 at 3 uM after 72 hrs by MTT assay relative to topotecan IC50; type: functional; method in brief: as §2
[7] = biological target: T1, Broad substrate specificity ATP-binding cassette transporter ABCG2; test: Reversal of human ABCG2-mediated multidrug resistance in HEK293/R482 cells assessed as fold-change in topotecan IC50 at 3 uM after 72 hrs by CCK8 relative to topotecan IC50; type: cell-based
Method in brief: (§3)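 Cells were seeded at 5000/well for 24 h, then given colchicine, etoposide, mitoxantrone or topotecan ± non-toxic modulator (0.5–3.0 μM) for 72 h, with DMSO up to 0.5%. IC50 came from fitted curves (mean ± SD, three experiments). Fold-reversal = IC50 without modulator ÷ IC50 with modulator.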

[8] = biological target: T1, Broad substrate specificity ATP-binding cassette transporter ABCG2; test: Reversal of human ABCG2-mediated multidrug resistance in HEK293/R482 cells assessed as fold-change in topotecan IC50 at 2 uM after 72 hrs by CCK8 relative to topotecan IC50; type: cell-based; method in brief: as §3
HEK293 [9] = test: Effect on topotecan-induced cytotoxicity against HEK293 cells assessed as fold change in topotecan IC50 at 2 uM after 72 hrs by CCK8 assay relative to topotecan IC50; type: cell-based; conditions: human, hek293, 72 h
Method in brief: (§4)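 Reversal assay in parental pcDNA-HEK293 and transfected HEK293 lines (ABCB1 for colchicine, ABCC1 for etoposide, ABCG2 for mitoxantrone/topotecan). Substrate drug series was given with or without nontoxic modulator (0.5, 1.0, 2.0 or 3.0 μM) for 72 h, with a CCK-8 read-out. Fold-reversal is substrate IC50 without modulator divided by IC50 with modulator. Three independent experiments.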

HEK293 [10] = test: Effect on Colchicine-induced cytotoxicity against HEK293 cells assessed as fold change in colchicine IC50 at 0.5 uM after 72 hrs by CCK8 assay relative to colchicine IC50; type: cell-based; conditions: human, hek293, 72 h; method in brief: as §4

Sequence of Multidrug resistance-associated protein 1 (P33527 whole entry): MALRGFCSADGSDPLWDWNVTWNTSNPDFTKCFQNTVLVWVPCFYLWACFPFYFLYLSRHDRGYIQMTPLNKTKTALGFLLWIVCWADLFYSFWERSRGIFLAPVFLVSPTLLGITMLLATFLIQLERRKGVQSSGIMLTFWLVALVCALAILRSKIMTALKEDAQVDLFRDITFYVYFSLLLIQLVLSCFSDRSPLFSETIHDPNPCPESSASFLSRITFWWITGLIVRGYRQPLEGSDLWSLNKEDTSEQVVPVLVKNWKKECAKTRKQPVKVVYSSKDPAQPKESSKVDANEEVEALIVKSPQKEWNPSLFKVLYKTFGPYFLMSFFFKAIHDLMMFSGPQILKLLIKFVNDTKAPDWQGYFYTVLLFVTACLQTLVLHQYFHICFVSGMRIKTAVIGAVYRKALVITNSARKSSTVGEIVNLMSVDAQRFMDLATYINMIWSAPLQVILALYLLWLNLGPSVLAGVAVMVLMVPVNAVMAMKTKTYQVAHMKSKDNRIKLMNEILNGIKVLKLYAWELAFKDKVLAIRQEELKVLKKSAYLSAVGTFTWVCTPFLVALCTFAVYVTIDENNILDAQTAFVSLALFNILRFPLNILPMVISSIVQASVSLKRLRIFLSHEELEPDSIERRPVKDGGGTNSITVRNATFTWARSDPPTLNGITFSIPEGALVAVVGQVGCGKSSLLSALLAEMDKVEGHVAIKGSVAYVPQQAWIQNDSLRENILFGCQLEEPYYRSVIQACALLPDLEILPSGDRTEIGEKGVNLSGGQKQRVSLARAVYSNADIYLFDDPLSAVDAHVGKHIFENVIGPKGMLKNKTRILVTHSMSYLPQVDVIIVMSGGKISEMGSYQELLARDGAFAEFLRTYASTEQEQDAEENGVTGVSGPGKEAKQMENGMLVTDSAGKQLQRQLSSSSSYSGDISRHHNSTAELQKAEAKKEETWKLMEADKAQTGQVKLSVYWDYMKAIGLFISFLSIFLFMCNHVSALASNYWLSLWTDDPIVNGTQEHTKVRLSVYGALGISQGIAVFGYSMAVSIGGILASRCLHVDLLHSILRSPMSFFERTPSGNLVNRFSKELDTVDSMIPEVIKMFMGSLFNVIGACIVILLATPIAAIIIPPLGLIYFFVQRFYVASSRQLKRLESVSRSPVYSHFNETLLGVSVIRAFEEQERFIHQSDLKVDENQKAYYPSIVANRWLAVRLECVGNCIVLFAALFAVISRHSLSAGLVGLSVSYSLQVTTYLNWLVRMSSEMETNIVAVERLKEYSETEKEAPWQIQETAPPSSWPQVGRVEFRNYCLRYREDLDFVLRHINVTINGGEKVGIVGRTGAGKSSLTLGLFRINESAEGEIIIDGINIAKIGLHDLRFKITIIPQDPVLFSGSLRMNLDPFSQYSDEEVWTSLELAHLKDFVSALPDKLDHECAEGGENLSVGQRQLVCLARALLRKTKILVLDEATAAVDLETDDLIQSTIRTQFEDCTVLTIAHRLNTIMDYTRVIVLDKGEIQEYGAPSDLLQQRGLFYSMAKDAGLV

Structure (SMILES): C=CC(C)(C)c1cc(/C=C/C(=O)c2ccc(O)cc2)c(OC)cc1O [LICOAGROCHACONE A]
- Activity (S1 [1]): 0.2%
- fold change (FC) (LS180): 2 - 6
- Activity (S1-M1-80): inactive
- inhibition (INH) [2]: Dose-dependent effect
- inhibition (INH) [3]: Dose-dependent effect
- Activity [4]: Not Active
- fold change (FC) (NCI-H460): 1.7
- fold change (FC) [5]: 32.7
- fold change (FC) (S1 [6]): 0.9
- fold change (FC) [7]: 4.7
- fold change (FC) [8]: 4.6
- fold change (FC) (HEK293 [9]): 1
- fold change (FC) (HEK293 [10]): 1
